Test results as given in ChEMBL document CHEMBL5331127, “Discovery of ARD-2051 as a Potent and Orally Efficacious Proteolysis Targeting Chimera (PROTAC) Degrader of Androgen Receptor for the Treatment of Advanced Prostate Cancer” (J Med Chem, 2023).
Activity calls are given as the source filed them. The calls are words filed in the database; no cut-off is given here.

Experiments:
[1] = test system: Mus musculus; assay: In vivo induction of androgen receptor degradation in human VCaP cells xenografted in CB17 SCID mouse at 12.5 mg/kg, po measured upto 24 hrs by […] analysis; assay type: functional, organism-based
[2] = target: T1, Androgen receptor (Homo sapiens, UniProt P10275); assay: Induction of androgen receptor degradation in human VCaP cells incubated for 24 hrs by Western blot analysis; assay type: cell-based
T1 sequence (P10275 whole entry): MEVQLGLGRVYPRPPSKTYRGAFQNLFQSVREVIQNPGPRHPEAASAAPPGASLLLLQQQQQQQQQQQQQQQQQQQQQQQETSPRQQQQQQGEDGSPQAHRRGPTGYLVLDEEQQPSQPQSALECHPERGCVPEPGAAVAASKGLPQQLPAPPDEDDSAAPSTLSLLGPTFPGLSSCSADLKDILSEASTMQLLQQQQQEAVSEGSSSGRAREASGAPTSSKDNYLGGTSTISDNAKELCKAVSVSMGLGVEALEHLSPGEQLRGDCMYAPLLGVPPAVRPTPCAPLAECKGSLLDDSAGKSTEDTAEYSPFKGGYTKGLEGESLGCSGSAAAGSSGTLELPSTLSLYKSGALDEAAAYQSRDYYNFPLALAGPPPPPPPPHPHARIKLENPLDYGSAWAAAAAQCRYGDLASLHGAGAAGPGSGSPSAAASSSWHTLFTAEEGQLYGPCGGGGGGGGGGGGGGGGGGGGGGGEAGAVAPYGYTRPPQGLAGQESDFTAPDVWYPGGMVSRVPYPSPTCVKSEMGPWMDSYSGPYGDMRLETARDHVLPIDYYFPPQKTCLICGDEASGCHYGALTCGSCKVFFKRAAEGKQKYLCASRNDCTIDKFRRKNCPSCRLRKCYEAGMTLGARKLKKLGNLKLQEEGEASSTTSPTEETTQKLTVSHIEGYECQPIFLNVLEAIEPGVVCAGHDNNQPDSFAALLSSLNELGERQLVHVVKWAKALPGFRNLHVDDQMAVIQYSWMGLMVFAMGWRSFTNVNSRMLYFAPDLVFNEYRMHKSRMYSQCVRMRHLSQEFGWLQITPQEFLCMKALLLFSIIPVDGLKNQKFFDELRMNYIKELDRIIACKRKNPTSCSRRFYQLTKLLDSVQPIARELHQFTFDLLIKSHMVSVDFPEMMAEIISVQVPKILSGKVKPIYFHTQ

[3] = Plasma protein binding in dog at 1 uM after 5 hrs by equilibrium dialysis based LC-MS/MS analysis; assay type: ADME, cell-free, Canis lupus familiaris
Summary of the method: (§1)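 Equilibrium dialysis of pooled plasma of each species spiked at 1 μM against 0.1 M sodium phosphate, pH 7.4. 5 h at 37 °C with shaking at 60 rpm. Both sides matrix-matched, ACN/IS quench, LC/MS. % bound = 100 − (buffer/plasma peak-area ratio × 100); recovery also calculated. Warfarin as reference.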

[4] = Plasma protein binding in mouse at 1 uM after 5 hrs by equilibrium dialysis based LC-MS/MS analysis; assay type: ADME, cell-free; summary of the method: as §1
[5] = target: T2, Androgen receptor (Homo sapiens) (UniProt P10275); assay: Induction of androgen receptor degradation in human VCaP cells at 0.01 uM after 24 hrs by Western blotting analysis relative to control; assay type: cell-based
T2 sequence (whole entry): T1 sequence (P10275 whole entry)
Summary of the method: (§2)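 VCaP cells treated for 24 h at 10, 100 or 1000 nM. AR protein measured by Western blotting.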

[6] = Metabolic stability in human plasma assessed as half life at 1 uM measured upto 120 mins by LC-MS/MS analysis; assay type: ADME, cell-free; conditions: 2 h
Summary of the method: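 Compound at 1 μM final in pre-warmed plasma of each species, 37 °C for up to 2 h. ACN/IS quench at 0, 5, 15, 30, 60 and 120 min; LC/MS. Procaine as reference (benfluorex for rat). t1/2 = 0.693/slope of ln(fraction remaining) versus time.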

[7] = test system: VCaP; assay: Induction of androgen receptor degradation in human VCaP cells at 100 nM pretreated with ARi-12 for 2 hrs followed by compound addition and 3 hrs by Western blot analysis; assay type: functional, cell-based; conditions: time 5.0 hrs
Summary of the method: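 LNCaP or VCaP cells pretreated 2 h with DMSO, ARi-12 (10 μM), thalidomide (10 μM), MG-132 (3 μM) or MLN4924 (0.5 μM), then given degrader at 100 nM for 3 h. AR measured by Western blot with GAPDH as loading control.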

[8] = Metabolic stability in dog liver microsomes assessed as half life at 1 uM measured upto 45 mins in presence of NADPH by LC-MS/MS analysis; assay type: ADME, Canis lupus familiaris, Microsome; conditions: 0.75 h
Summary of the method: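 Pooled liver microsomes from each species: 1 μM compound with 0.5 mg/mL microsomes and 1.7 mM NADPH in 0.1 M K-phosphate, pH 7.4, 5 mM MgCl2, 37 °C. Sampled at 0, 5, 10, 15, 30 and 45 min with cold ACN quench. No-NADPH incubation as negative control; ketanserin as positive control. LC-MS/MS; half-life from ln(remaining) versus time.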

[9] = test system: VCaP; assay: Growth inhibition in human VCaP cells incubated for 4 days by WST-8 assay; assay type: functional, cell-based; conditions: 96 h
[10] = Oral bioavailability in Beagle dog at 3 mg/kg measured up to 24 hrs by LC-MS/MS analysis; assay type: ADME, organism-based, Canis lupus familiaris; conditions: in vivo
Summary of the method: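 Male Beagle dogs. IV 1 mg/kg in 10% PEG400 + 90% PBS (pH 8.0); PO 3 mg/kg in 90% PEG400 + 10% Cremophor. Plasma PK to 24 h; F from IV and PO exposure.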

[11] = AUC(0 to t) in Beagle dog at 1 mg/kg, iv measured upto 24 hrs by LC-MS/MS analysis; assay type: ADME, organism-based, Canis lupus familiaris; parameters: time < 24 hrs, dose 1 mg/kg, route iv; conditions: in vivo
Summary of the method: (§3)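 Male ICR mice (2 mg/kg), male SD rats (1 mg/kg) or male Beagle dogs (1 mg/kg) given a single intravenous dose in 10% PEG400 + 90% PBS adjusted to pH 8.0 with NaOH.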

[12] = Half life in Beagle dog at 1 mg/kg, iv measured upto 24 hrs by LC-MS/MS analysis; assay type: ADME, organism-based, Canis lupus familiaris; conditions: in vivo; summary of the method: as §3
[13] = target: Cytochrome P450 2D6 (Homo sapiens, UniProt P10635); assay: Inhibition of CYP2D6 in human liver microsomes preincubated for 5 mins followed by NADPH addition and measured after 10 mins by LC/MS analysis; assay type: ADME, Microsome
[14] = target: T2, Androgen receptor (Homo sapiens); assay: Induction of androgen receptor degradation in human VCaP cells at 1 uM after 24 hrs by Western blotting analysis relative to control; assay type: cell-based; summary of the method: as §2
[15] = Clearance in Beagle dog at 1 mg/kg, iv measured upto 24 hrs by LC-MS/MS analysis; assay type: ADME, organism-based, Canis lupus familiaris; conditions: in vivo; summary of the method: as §3
[16] = Volume of distribution at steady state in Sprague-Dawley rat at 1 mg/kg, iv measured upto 24 hrs by LC-MS/MS analysis; assay type: ADME, organism-based; conditions: in vivo
[17] = Half life in Beagle dog at 3 mg/kg, po measured up to 24 hrs by LC-MS/MS analysis; assay type: ADME, organism-based, Canis lupus familiaris; conditions: in vivo
Summary of the method: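 Male Beagle dogs dosed orally at 3 mg/kg in 90% PEG400 + 10% Cremophor.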

[18] = test system: Mus musculus; assay: In vivo induction of androgen receptor degradation in human VCaP cells xenografted in CB17 SCID mouse assessed as reduction in FKBP5 mRNA level at 12.5 mg/kg, po measured after 6 to 24 hrs by qRT-PCR analysis; assay type: functional, organism-based; conditions: time 6-24 hrs

Sequence of Cytochrome P450 2D6 (P10635 whole entry): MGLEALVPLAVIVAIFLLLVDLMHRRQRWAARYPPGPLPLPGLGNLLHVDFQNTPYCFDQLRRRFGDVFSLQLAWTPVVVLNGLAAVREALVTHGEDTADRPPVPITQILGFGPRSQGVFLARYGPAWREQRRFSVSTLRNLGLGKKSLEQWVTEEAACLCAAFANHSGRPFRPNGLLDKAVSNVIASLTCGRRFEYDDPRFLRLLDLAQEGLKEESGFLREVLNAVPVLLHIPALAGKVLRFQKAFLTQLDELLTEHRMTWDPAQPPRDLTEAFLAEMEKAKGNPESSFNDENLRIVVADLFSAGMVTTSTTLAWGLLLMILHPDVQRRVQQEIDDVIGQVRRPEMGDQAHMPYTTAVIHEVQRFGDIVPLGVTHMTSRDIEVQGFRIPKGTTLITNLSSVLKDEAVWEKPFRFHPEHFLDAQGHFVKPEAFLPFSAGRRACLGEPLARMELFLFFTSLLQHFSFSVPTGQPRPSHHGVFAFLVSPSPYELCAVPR

Compound: C[C@H]1CC2(CCN(c3ccc(C(=O)N4CCN(C5CN(c6ccc7c(c6)C(=O)N(C6CCC(=O)NC6=O)C7=O)C5)CC4)cc3)CC2)CN1c1ccc(C#N)c(Cl)c1 (stereo partly drawn)
- Activity [1]: Active
- EC50 [2]: 0.6 nM
- PPB [3]: 99.3%
- PPB [4]: 99.2%
- Activity [5]: > 95%
- t1/2 [6]: > 2 h
- Activity [7]: inactive
- t1/2 [8]: > 1 h
- IC50 [9]: 10 nM
- F [10]: 46%
- AUCt [11]: 3240 ng·h/mL
- t1/2 [12]: 8.9 h
- IC50 [13]: > 10000 nM
- Activity [14]: > 95%
- clearance [15]: 4.6 mL/min/kg
- Vdss [16]: 1.3 L/kg
- t1/2 [17]: 3.4 h
- Activity [18]: Active
